Measurements published in ChEMBL document CHEMBL1152541, “Staurosporine tethered peptide ligands that target cAMP-dependent protein kinase (PKA): optimization and selectivity profiling” (Bioorg Med Chem, 2009).
*1 amine or outer side, *2 acyl side, *3 side chain or, on linkers, in order; H or OH if unused. Where a SMILES comes first, the peptide text is derived from it. Bridges are numbered along the chain shown (N, C = ends). [ ]: non-standard residue; d: D form. The star is where a group is joined. Staurosporine = CO[C@@H]1[C@H](N(C)*)C[C@H]2O[C@]1(C)n1c3ccccc3c3c4c(c5c6ccccc6n2c5c31)C(=O)NC4; Suc = O=C(CCC(=O)[*:2])[*:1]; Dap = NC[C@H](N)C(=O)O; βAla = NCCC(=O)O

Columns and labels:
[1] = target: Serine/threonine-protein kinase PLK3 (Homo sapiens) (UniProt Q9H4B4); assay: Binding affinity to human PLK3 at 500 nM by cell-based competition binding assay relative to control in presence of DTT
[2] = target: RAC-alpha serine/threonine-protein kinase (Homo sapiens) (UniProt P31749); assay: Binding affinity to human AKT1 at 500 nM by cell-based competition binding assay relative to control in presence of DTT
Method in brief: (§1)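 Kinase binding profiling ran on a commercial (Ambit) competitive binding screen against a panel of 90 kinases. The screen used reducing conditions with 7.5 mM DTT. To withstand the DTT, the bivalent ligand was tested as its amide isostere, with the disulfide replaced. A staurosporine derivative carrying a 3 β-alanine linker was run as the reference compound.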

[3] = target: Cyclin-dependent kinase 2 (Homo sapiens) (UniProt P24941); assay: Binding affinity to human CDK2 at 500 nM by cell-based competition binding assay relative to control in presence of DTT; method in brief: as §1
[4] = target: Fibroblast growth factor receptor 2 (Homo sapiens) (UniProt P21802); assay: Binding affinity to human FGFR2 at 500 nM by cell-based competition binding assay relative to control in presence of DTT
Method in brief: (§2)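 Commercial (Ambit) competitive kinase-binding panel of 90 kinases measured the binding profile. Run under reducing conditions of 7.5 mM DTT. Binding is expressed relative to control.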

[5] = Ratio of compound IC50 to bivalent ligand 1 IC50 for PKA
[6] = target: Dual specificity tyrosine-phosphorylation-regulated kinase 1B (Homo sapiens) (UniProt Q9Y463); assay: Binding affinity to human DYRK1B at 200 nM by cell-based competition binding assay relative to control in presence of DTT; method in brief: as §2
[7] = target: Receptor tyrosine-protein kinase erbB-4 (Homo sapiens) (UniProt Q15303); assay: Binding affinity to human ERBB4 at 200 nM by cell-based competition binding assay relative to control in presence of DTT; method in brief: as §2
[8] = target: Tyrosine-protein kinase receptor UFO (Homo sapiens) (UniProt P30530); assay: Binding affinity to human AXL at 200 nM by cell-based competition binding assay relative to control in presence of DTT; method in brief: as §1
[9] = target: Macrophage colony-stimulating factor 1 receptor (Homo sapiens) (UniProt P07333); assay: Binding affinity to human CSF1R at 200 nM by cell-based competition binding assay relative to control in presence of DTT; method in brief: as §2
[10] = target: T1, Testis-specific serine/threonine-protein kinase 1 (Homo sapiens) (UniProt Q9BXA7); assay: Binding affinity to human TSSK1 at 200 nM by cell-based competition binding assay relative to control in presence of DTT
T1 sequence (whole entry): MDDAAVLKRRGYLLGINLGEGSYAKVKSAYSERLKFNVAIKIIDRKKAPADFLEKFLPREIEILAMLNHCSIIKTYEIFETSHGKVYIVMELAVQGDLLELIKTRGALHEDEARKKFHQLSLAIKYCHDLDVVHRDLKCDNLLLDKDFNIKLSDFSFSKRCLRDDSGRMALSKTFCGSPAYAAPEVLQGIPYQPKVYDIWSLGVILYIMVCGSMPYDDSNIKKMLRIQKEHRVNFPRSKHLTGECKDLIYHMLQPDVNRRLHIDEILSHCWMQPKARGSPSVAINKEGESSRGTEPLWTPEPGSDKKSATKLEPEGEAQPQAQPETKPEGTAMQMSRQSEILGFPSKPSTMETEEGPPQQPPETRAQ

[11] = system: Tyrosine-protein kinase ABL1 (Homo sapiens), P00519 [T315I]; assay: Binding affinity to human ABL1 T315I mutant at 50 nM by cell-based competition binding assay relative to control in presence of DTT; method in brief: as §1
[12] = target: Cyclin-dependent kinase 9 (Homo sapiens) (UniProt P50750); assay: Binding affinity to human CDK9 at 50 nM by cell-based competition binding assay relative to control in presence of DTT; method in brief: as §2
[13] = target: Mast/stem cell growth factor receptor Kit (Homo sapiens) (UniProt P10721); assay: Binding affinity to human KIT at 50 nM by cell-based competition binding assay relative to control in presence of DTT
Method in brief: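 Competition binding screen (Ambit) across a panel of 90 kinases, scoring test ligand displacement of each kinase's binding relative to control. The screen ran under reducing conditions with 7.5 mM DTT.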

[14] = target: Dual specificity mitogen-activated protein kinase kinase 1 (Homo sapiens) (UniProt Q02750); assay: Binding affinity to human MEK1 at 50 nM by cell-based competition binding assay relative to control in presence of DTT
Method in brief: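 Kinase binding profile from a commercial panel of 90 kinases, run as a competitive binding assay. The panel was screened under reducing conditions of 7.5 mM DTT. Signal was compared with the untreated control.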

[15] = target: MAP kinase-interacting serine/threonine-protein kinase 1 (Homo sapiens) (UniProt Q9BUB5); assay: Binding affinity to human MKNK1 at 50 nM by cell-based competition binding assay relative to control in presence of DTT
[16] = target: Platelet-derived growth factor receptor beta (Homo sapiens) (UniProt P09619); assay: Binding affinity to human PDGFRbeta at 50 nM by cell-based competition binding assay relative to control in presence of DTT
[17] = target: Receptor tyrosine-protein kinase erbB-2 (Homo sapiens) (UniProt P04626); assay: Binding affinity to human ERBB2 at 50 nM by cell-based competition binding assay relative to control in presence of DTT; method in brief: as §2

Chain of Macrophage colony-stimulating factor 1 receptor (Homo sapiens) (P07333 whole entry): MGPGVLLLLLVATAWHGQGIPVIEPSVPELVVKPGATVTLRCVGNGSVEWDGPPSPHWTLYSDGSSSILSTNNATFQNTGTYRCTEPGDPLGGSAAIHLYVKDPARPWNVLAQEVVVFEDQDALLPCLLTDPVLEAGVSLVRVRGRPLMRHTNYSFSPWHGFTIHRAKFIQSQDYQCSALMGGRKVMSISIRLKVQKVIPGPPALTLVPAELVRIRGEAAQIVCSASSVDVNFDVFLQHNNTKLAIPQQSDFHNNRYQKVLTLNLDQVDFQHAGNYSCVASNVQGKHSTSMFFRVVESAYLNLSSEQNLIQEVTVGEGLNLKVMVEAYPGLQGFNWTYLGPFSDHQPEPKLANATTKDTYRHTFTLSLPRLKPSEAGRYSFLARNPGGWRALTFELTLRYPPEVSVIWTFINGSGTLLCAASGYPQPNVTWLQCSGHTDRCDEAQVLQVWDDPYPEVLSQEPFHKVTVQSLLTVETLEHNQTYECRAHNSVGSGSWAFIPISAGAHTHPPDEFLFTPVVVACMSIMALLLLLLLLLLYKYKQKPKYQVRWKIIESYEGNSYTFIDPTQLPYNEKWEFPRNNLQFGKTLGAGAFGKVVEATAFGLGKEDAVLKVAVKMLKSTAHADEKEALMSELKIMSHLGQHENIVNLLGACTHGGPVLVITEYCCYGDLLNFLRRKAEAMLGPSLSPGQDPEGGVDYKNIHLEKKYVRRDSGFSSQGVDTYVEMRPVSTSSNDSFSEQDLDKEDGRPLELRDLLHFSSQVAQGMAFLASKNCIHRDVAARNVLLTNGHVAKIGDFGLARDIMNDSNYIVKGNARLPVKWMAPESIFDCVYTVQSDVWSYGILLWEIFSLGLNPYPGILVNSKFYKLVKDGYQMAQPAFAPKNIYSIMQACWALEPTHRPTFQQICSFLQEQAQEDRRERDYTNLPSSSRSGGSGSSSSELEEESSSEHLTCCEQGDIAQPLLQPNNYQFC
Chain of RAC-alpha serine/threonine-protein kinase (Homo sapiens) (P31749 whole entry): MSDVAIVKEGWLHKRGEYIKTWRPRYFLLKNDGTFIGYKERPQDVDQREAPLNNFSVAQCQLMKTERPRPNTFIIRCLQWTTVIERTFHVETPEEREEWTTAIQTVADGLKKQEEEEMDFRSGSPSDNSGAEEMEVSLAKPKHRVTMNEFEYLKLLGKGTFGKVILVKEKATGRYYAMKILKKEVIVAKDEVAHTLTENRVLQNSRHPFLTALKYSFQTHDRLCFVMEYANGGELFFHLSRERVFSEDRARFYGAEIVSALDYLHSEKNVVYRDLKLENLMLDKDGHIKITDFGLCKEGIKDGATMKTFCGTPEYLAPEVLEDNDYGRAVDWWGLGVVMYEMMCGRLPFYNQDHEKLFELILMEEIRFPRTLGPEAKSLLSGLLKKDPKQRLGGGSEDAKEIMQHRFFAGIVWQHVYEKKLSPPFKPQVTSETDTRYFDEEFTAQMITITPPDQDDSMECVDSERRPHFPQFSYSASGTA
Chain of Cyclin-dependent kinase 9 (Homo sapiens) (P50750 whole entry): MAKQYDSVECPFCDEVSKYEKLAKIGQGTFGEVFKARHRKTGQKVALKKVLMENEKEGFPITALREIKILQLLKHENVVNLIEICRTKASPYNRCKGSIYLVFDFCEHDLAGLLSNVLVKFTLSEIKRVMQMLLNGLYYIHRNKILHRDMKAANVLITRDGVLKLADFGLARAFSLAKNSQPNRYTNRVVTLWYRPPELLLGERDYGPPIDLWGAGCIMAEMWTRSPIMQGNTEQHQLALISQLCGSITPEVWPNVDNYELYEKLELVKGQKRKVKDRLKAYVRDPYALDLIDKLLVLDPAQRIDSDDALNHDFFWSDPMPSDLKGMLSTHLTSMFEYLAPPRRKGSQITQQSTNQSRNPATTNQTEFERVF
Chain of Mast/stem cell growth factor receptor Kit (Homo sapiens) (P10721 whole entry): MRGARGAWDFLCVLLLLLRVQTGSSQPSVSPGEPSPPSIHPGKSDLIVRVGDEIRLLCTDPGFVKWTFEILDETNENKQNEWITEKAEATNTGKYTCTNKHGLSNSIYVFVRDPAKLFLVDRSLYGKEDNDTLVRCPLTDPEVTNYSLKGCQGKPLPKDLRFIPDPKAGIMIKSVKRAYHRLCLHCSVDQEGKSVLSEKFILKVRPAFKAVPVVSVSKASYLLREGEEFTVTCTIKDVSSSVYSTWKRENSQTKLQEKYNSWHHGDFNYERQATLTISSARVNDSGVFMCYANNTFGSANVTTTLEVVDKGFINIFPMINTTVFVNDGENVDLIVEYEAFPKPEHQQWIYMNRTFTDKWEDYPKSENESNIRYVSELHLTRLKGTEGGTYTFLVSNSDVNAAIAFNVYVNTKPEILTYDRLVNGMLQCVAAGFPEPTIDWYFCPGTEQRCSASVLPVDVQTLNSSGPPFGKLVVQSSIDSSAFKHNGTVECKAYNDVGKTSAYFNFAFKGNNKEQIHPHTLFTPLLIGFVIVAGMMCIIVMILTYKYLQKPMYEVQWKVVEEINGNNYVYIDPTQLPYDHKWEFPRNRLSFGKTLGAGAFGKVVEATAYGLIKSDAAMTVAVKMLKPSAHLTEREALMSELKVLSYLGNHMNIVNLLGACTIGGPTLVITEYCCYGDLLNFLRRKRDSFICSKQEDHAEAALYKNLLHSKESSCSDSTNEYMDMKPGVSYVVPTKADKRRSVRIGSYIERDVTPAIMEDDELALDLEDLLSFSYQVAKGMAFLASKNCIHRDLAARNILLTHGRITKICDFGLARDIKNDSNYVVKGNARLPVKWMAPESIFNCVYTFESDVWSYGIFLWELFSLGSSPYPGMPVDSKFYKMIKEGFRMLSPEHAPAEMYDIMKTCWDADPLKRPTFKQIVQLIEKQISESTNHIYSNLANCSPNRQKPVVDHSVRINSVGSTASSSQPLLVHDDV
Chain of Fibroblast growth factor receptor 2 (Homo sapiens) (P21802 22-821 limits assumed): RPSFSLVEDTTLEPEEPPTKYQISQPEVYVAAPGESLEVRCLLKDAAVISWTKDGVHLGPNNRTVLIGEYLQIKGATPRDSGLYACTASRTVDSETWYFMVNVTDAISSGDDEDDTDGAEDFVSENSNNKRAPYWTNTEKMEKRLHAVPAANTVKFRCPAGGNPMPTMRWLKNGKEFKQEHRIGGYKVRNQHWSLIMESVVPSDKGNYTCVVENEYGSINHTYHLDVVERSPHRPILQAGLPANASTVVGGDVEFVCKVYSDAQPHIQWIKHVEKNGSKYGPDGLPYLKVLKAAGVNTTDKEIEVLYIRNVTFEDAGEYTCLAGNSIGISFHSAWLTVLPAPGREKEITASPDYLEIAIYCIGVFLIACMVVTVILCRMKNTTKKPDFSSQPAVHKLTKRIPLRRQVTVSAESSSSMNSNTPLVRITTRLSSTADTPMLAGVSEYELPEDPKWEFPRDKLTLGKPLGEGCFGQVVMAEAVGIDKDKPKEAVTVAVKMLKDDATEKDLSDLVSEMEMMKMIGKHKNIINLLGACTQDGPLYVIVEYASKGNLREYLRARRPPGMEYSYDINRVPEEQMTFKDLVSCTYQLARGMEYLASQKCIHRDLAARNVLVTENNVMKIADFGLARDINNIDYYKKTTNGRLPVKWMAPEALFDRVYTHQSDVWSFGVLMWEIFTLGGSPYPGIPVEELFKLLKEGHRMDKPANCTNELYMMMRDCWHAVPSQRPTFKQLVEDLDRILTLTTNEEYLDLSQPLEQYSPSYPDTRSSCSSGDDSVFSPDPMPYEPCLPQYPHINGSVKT
Chain of Tyrosine-protein kinase receptor UFO (Homo sapiens) (P30530 whole entry): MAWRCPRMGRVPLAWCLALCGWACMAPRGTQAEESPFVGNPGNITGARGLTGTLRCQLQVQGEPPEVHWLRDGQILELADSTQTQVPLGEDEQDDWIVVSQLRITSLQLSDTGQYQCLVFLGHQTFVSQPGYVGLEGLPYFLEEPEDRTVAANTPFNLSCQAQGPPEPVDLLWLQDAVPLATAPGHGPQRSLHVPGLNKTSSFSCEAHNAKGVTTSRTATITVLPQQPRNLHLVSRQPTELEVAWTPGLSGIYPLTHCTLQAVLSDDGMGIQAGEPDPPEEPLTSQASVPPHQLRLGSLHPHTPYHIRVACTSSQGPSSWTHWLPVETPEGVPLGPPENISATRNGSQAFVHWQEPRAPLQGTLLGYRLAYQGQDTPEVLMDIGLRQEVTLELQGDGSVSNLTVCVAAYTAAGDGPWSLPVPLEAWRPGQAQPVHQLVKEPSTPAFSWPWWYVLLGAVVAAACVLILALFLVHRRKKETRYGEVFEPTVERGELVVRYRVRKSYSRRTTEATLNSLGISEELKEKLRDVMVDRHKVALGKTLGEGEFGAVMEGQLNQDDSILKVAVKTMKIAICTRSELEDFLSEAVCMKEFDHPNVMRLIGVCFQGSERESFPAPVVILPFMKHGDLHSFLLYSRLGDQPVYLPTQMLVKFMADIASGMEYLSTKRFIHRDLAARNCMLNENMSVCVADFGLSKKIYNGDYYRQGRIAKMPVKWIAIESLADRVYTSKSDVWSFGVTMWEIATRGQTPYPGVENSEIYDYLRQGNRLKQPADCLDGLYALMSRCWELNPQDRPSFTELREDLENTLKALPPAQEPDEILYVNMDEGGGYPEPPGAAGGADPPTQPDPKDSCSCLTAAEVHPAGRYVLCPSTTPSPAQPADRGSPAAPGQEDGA
Chain of MAP kinase-interacting serine/threonine-protein kinase 1 (Homo sapiens) (Q9BUB5 whole entry, looked up): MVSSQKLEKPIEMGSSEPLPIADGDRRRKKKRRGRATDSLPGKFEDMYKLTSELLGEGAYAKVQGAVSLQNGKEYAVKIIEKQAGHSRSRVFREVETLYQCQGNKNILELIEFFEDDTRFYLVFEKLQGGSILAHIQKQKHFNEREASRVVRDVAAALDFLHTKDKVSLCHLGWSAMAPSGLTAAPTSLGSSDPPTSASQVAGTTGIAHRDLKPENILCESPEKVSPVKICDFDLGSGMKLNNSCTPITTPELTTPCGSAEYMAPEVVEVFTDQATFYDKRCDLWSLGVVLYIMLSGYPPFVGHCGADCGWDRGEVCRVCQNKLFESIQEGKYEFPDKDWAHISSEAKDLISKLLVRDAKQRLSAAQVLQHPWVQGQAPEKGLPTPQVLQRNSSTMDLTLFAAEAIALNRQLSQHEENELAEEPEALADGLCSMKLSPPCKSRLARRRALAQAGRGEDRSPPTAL

CO[C@@H]1[C@H](N(C)C(=O)CCC(=O)NCCC(=O)NCCC(=O)NCCC(N)=O)C[C@H]2O[C@]1(C)n1c3ccccc3c3c4c(c5c6ccccc6n2c5c31)C(=O)NC4
Activity [1]: 100% | Activity [2]: 100% | Activity [3]: 69% | Activity [4]: 27% | Ratio IC50 [5]: > 60

CO[C@@H]1[C@H](N(C)C(=O)CCC(=O)NCCC(=O)NCCC(=O)NCCC(=O)NCCC(=O)NCCC(=O)NCCC(=O)NCCC(=O)N[C@H]2CSSC[C@@H](C(=O)NCC(N)=O)NC(=O)CNC(=O)[C@H](Cc3ccccc3)NC(=O)[C@H](C(C)C)NC(=O)[C@H](CCCNC(=N)N)NC(=O)[C@H](Cc3ccccc3)NC(=O)[C@H](C(C)C)NC2=O)C[C@H]2O[C@]1(C)n1c3ccccc3c3c4c(c5c6ccccc6n2c5c31)C(=O)NC4 ({Staurosporine-Suc-βAla-βAla-βAla-βAla-βAla-βAla-βAla}-CVFRVFGCG-NH2; disulfide 1-8)
Activity [6]: 14% | Activity [7]: 100% | Activity [8]: 58% | Activity [9]: 44% | Activity [10]: 17%

CO[C@@H]1[C@H](N(C)C(=O)CCC(=O)NCCC(=O)NCCC(=O)NCCC(=O)NCCC(=O)NCCC(=O)NCCC(=O)NCCC(=O)N[C@H]2CNC(=O)C[C@@H](C(N)=O)NC(=O)CNC(=O)[C@H](Cc3ccccc3)NC(=O)[C@H](C(C)C)NC(=O)[C@H](CCCNC(=N)N)NC(=O)[C@H](Cc3ccccc3)NC(=O)[C@H](C(C)C)NC2=O)C[C@H]2O[C@]1(C)n1c3ccccc3c3c4c(c5c6ccccc6n2c5c31)C(=O)NC4 ({Staurosporine-Suc-βAla-βAla-βAla-βAla-βAla-βAla-βAla}-[Dap]VFRVFGD-NH2; lactam 1-8)
Activity [11]: 100% | Activity [12]: 99% | Activity [13]: 85% | Activity [14]: 95% | Activity [15]: 100% | Activity [16]: 23% | Activity [17]: 100%
